Measurements: ChEMBL document CHEMBL2150970, “Synthesis, anticancer activities and molecular modeling studies of novel indole retinoid derivatives” (Eur J Med Chem, 2012)
pIC50: −log10 of the molar value. Activity calls are given as the source filed them. The calls are words filed in the database; no cut-off is given here.

Assays:
MCF7 [1] = assay: Ratio of IC50 for human MCF12A cells to IC50 for human MCF7 cells
Outline: (§1)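 Each IC50 came from the SRB assay after 3 days' exposure: 10⁴ cells/well, TCA fixation, 0.4% SRB, Tris solubilization, A515, triplicates, DMSO control. Ratio is immortalized normal breast MCF-12A IC50 over the breast cancer line's IC50. Media carried 10% FCS plus antibiotics: DMEM for most lines, DMEM with sodium pyruvate for CAMA-1/MDA-MB-157, glucose-rich RPMI for ZR-75-1, McCoy for SK-BR-3.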

BT-474 = assay: Cytotoxicity against human BT474 cells after 3 days by SRB assay; type: functional, cell-based; conditions: BT-474, 72 h
Outline: (§2)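 Cells at 10⁴/well were treated 24 h after seeding and exposed for three days. They were then fixed in ice-cold 10% TCA for 60 min at 4 °C, stained with 0.4% SRB for 10 min at room temperature, washed with 1% acetic acid and solubilised in 10 mM Tris base. Absorbance was read at 515 nm. IC₅₀ was determined in triplicate with DMSO vehicle controls.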

T47D [2] = assay: Ratio of IC50 for human MCF12A cells to IC50 for human T47D cells; outline: as §1
MCF-12A [3] = assay: Ratio of IC50 for human MCF12A cells to IC50 for human CAMA1 cells; outline: as §1
MDA-MB-361 [4] = assay: Cytotoxicity against human MDA-MB-361 cells after 3 days by SRB assay; type: functional, cell-based; conditions: MDA-MB-361, 72 h; outline: as §2
MDA-MB-231 [5] = assay: Induction of apoptosis in ER-negative human MDA-MB-231 cells assessed as apoptotic cells at 1.8 uM measured on day 4 by Annexin-V-FITC/propidium iodide staining based FACS flow cytometry; type: functional
Outline: (§3)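 Cells seeded at 5×10⁵ per plate (37 °C, 5% CO2) and treated the following day at two concentrations. On days 2 and 4 after treatment, 1×10⁶ cells were stained with a FITC Annexin V/propidium iodide kit, kept on ice in the dark, and analysed at once on a FACSCalibur. Mean percentage of Annexin V+/PI+ cells is reported. Controls: matched DMSO, plus camptothecin and 1% v/v H2O2 as positive controls.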

MDA-MB-231 [6] = assay: Cytotoxicity against human MDA-MB-231 cells after 3 days by SRB assay; type: functional, cell-based; conditions: MDA-MB-231, 72 h; outline: as §2
MDA-MB-231 [7] = assay: Induction of apoptosis in ER-negative human MDA-MB-231 cells assessed as apoptotic cells at 3.6 uM measured on day 2 by Annexin-V-FITC/propidium iodide staining based FACS flow cytometry; type: functional; outline: as §3
MDA-MB-231 [8] = assay: Induction of apoptosis in ER-negative human MDA-MB-231 cells assessed as apoptotic cells at 1.83 uM after 3 days by Hoechst staining based fluorescent microscopy; type: functional, cell-based
T47D [9] = assay: Cytotoxicity against human T47D cells after 3 days by SRB assay; type: functional, cell-based; conditions: for pIC50: Homo sapiens, T47D, 72 h, read-out: IC50
Outline: (§4)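 Human cancer cells grown in DMEM with 10% FCS and penicillin/streptomycin (CAMA-1 medium also had 1% sodium pyruvate), at 37 °C, 5% CO2. Seeded at 10⁴ cells/well, dosed 24 h later, and exposed 3 days. Fixed with ice-cold 10% TCA for 60 min, stained 10 min with 0.4% SRB at room temperature, washed with 1% acetic acid, dye dissolved in 10 mM Tris base, A515 read. Triplicate runs with matched DMSO controls; IC50 determined.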

CAMA-1 = assay: Cytotoxicity against human CAMA1 cells after 3 days by SRB assay; type: functional, cell-based; conditions: CAMA-1, 72 h; outline: as §4
MDA-MB-231 [10] = assay: Induction of apoptosis in ER-negative human MDA-MB-231 cells assessed as apoptotic cells at 1.8 uM measured on day 2 by Annexin-V-FITC/propidium iodide staining based FACS flow cytometry; type: functional; outline: as §3
MCF-12A [11] = assay: Ratio of IC50 for human MCF12A cells to IC50 for human BT20 cells; outline: as §1
MCF-12A [12] = assay: Cytotoxicity against human MCF12A cells after 3 days by SRB assay; type: cell-based; conditions: 72 h; outline: as §2
HCT-116 = assay: Cytotoxicity against human HCT116 cells after 3 days by SRB assay; type: functional, cell-based; conditions: for pIC50: Homo sapiens, HCT-116, 72 h, read-out: IC50; outline: as §4
MDA-MB-361 [13] = assay: Ratio of IC50 for human MCF12A cells to IC50 for human MDA-MB-361 cells; outline: as §1
MDA-MB-453 [14] = assay: Cytotoxicity against human MDA-MB-453 cells after 3 days by SRB assay; type: functional, cell-based; conditions: MDA-MB-453, 72 h; outline: as §2
MCF7 [15] = assay: Cytotoxicity against human MCF7 cells after 3 days by SRB assay; type: functional, cell-based; conditions: MCF7, 72 h; outline: as §2
MDA-MB-157 [16] = assay: Cytotoxicity against human MDA-MB-157 cells after 3 days by SRB assay; type: functional, cell-based; conditions: MDA-MB-157, 72 h; outline: as §2
Huh-7 = assay: Cytotoxicity against human HuH7 cells after 3 days by SRB assay; type: functional, cell-based; conditions: for pIC50: Homo sapiens, Huh-7, 72 h, read-out: IC50; outline: as §4
MDA-MB-453 [17] = assay: Ratio of IC50 for human MCF12A cells to IC50 for human MDA-MB-453 cells; outline: as §1
SK-BR-3 = assay: Cytotoxicity against human SKBR3 cells after 3 days by SRB assay; type: functional, cell-based; conditions: SK-BR-3, 72 h; outline: as §2
BT-20 = assay: Cytotoxicity against human BT20 cells after 3 days by SRB assay; type: functional, cell-based; conditions: BT-20, 72 h; outline: as §2
ZR-75-1 = assay: Cytotoxicity against human ZR-75-1 cells after 3 days by SRB assay; type: functional, cell-based; conditions: ZR-75-1, 72 h; outline: as §2
T47D [18] = assay: Induction of apoptosis in ER-positive human T47D cells assessed as apoptotic cells at IC50 concentration after 3 days by Hoechst staining based fluorescent microscopy; type: functional, cell-based
MDA-MB-157 [19] = assay: Ratio of IC50 for human MCF12A cells to IC50 for human MDA-MB-157 cells; outline: as §1
MDA-MB-231 [20] = assay: Induction of apoptosis in ER-negative human MDA-MB-231 cells assessed as apoptotic cells at 3.6 uM measured on day 4 by Annexin-V-FITC/propidium iodide staining based FACS flow cytometry; type: functional; outline: as §3

`CC1(C)CCC(C)(C)c2cc(C(=O)/C=C/c3c[nH]c4ccccc34)ccc21` gave a Ratio IC50 (MCF7 [1]) of 2.29, a pIC50 (BT-474) of 5.72 and a Ratio IC50 (T47D [2]) of 3.38. It also gave a Ratio IC50 (MCF-12A [3]) greater than 392, a pIC50 (MDA-MB-361 [4]) of 7.22 and an Activity (MDA-MB-231 [5]) of 10.53%. The pIC50 (MDA-MB-231 [6]) was 5.74, the Activity (MDA-MB-231 [7]) was 6.83% and the Activity (MDA-MB-231 [8]) was “Active”. It also gave a pIC50 (T47D [9]) of 7.00, a pIC50 (CAMA-1) greater than 8.00 and an Activity (MDA-MB-231 [10]) of 7.1%. It also gave a Ratio IC50 (MCF-12A [11]) of 2.99, a pIC50 (MCF-12A [12]) of 5.41 and a pIC50 (HCT-116) of 7.70. For the same molecule, the Ratio IC50 (MDA-MB-361 [13]) was 65.3, the pIC50 (MDA-MB-453 [14]) was greater than 8.00 and the pIC50 (MCF7 [15]) was 5.77. It also gave a pIC50 (MDA-MB-157 [16]) of 5.84, a pIC50 (Huh-7) greater than 8.00 and a Ratio IC50 (MDA-MB-453 [17]) greater than 392. The pIC50 (SK-BR-3) was 5.89, the pIC50 (BT-20) was 5.88 and the pIC50 (ZR-75-1) was 5.41. The Activity (T47D [18]) was “Active”, the Ratio IC50 (MDA-MB-157 [19]) was 2.68 and the Activity (MDA-MB-231 [20]) was 15.62%.
Work on `CC1(C)CCC(C)(C)c2cc(C(=O)/C=C/c3c[nH]c4ccc(Br)cc34)ccc21` yielded a pIC50 (T47D [9]) of 4.94, a pIC50 (HCT-116) of 4.97 and a pIC50 (Huh-7) of 4.85.
In the case of `COc1ccc2[nH]cc(/C=C/C(=O)c3ccc4c(c3)C(C)(C)CCC4(C)C)c2c1`, the pIC50 (T47D [9]) was 4.94, the pIC50 (HCT-116) was 4.86 and the pIC50 (Huh-7) was 4.81.
`CC[C@@]1(O)C(=O)OCc2c1cc1n(c2=O)Cc2cc3ccccc3nc2-1` [CAMPTOTHECIN] was tested, and the pIC50 (BT-474) was 4.89, the pIC50 (MDA-MB-361 [4]) was 6.77 and the pIC50 (MDA-MB-231 [6]) was greater than 8.00. The pIC50 (T47D [9]) was greater than 8.00, the pIC50 (MCF-12A [12]) was greater than 8.00 and the pIC50 (HCT-116) was greater than 8.00. The pIC50 (MDA-MB-453 [14]) was greater than 8.00, the pIC50 (MCF7 [15]) was greater than 8.00 and the pIC50 (MDA-MB-157 [16]) was 7.70. For the same molecule, the pIC50 (Huh-7) was 7.22, the pIC50 (SK-BR-3) was greater than 8.00 and the pIC50 (BT-20) was greater than 8.00. For the same molecule, the pIC50 (ZR-75-1) was greater than 8.00.
In the case of `CC1(C)CCC(C)(C)c2cc(C(=O)/C=C/c3c[nH]c4ccc(Cl)cc34)ccc21`, the pIC50 (T47D [9]) was 4.88, the pIC50 (HCT-116) was 4.97 and the pIC50 (Huh-7) was 4.81.
For `CC1(C)CCC(C)(C)c2cc(C(=O)/C=C/c3c[nH]c4ccc(C(=O)O)cc34)ccc21`, the IC50 (T47D [9]; t47d) was “Not Active”, the IC50 (HCT-116; hct-116) was “Not Active” and the IC50 (Huh-7; huh-7) was “Not Active”.
